# A selection: hits, their analogues and other compounds. The true share with any hit is near 3.2%.
# DAGLB inh – DAGLB lipase inhibitors, primary screen, biochemical, fluorescence, HTS; HEK293T DAGLB membrane lysate, EnzChek fluorogenic substrate; inhibition, % at 5.17 µM; 340,000 tested, 0.059% active; AID 504411, 2011; in the data active means inhibition above about 34%;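 further: 0% = enzyme with vehicle and 100% = wells lacking enzyme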
# HTRA1 inhibitor – HTRA1 serine protease inhibitors, primary screen, biochemical, fluorescence polarization, HTS; recombinant HTRA1, FP-rhodamine activity-based probe; inhibition, % at 5.96 µM; 340,000 tested, 0.5% active; in the data active means inhibition above about 36%;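 further: 0% = enzyme with DMSO and 100% = wells lacking enzyme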
# PRMT1 inh – PRMT1 methyltransferase inhibitors, primary screen, biochemical, fluorescence polarization; Protein arginine N-methyltransferase 1 (Homo sapiens), Q99873; recombinant PRMT1, activity-based probe fluorescence polarization; inhibition, % at 2.79 µM; 370,000 tested, 1.3% active;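 active means inhibition above about 21% made by adding two undisclosed values, limit read from the data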
# ABHD4 inh – ABHD4 inhibitors, primary screen, biochemical, fluorescence polarization, mouse. purified mABHD4, FP-Rh probe fluorescence polarization. inhibition, % at 8.92 µM. 370,000 tested, 0.54% active. AID 720543, 2013;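 active means inhibition exceeding the mean over every tested compound plus 3 SD, cut at about 30% in these data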;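 further: 0% = plate median of compound wells and 100% = S159A mutant with DMSO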
# Target sequence (Q8VD66 whole entry, looked up): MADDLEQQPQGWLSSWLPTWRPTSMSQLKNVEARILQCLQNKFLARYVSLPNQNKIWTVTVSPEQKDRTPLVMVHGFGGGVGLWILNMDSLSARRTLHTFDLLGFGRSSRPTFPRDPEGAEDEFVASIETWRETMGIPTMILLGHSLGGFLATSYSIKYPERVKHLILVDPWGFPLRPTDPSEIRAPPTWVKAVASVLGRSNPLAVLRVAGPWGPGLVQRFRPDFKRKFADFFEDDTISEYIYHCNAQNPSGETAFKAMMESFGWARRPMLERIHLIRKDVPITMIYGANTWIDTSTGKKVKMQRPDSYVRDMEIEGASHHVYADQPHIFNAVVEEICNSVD
#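 Assay system: mABHD4 protein; medium: HEPES pH 7.0, NaCl, Pluronic buffer; dosing: 8.92 µM, single dose; schedule: 45 min + 60 min at 25 °C; signal: FP readout, ex 525 nm / em 598 nm; read-out: normalized percent inhibition of probe labeling; repeats: single replicate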
# LEDGF integ inh – blockers of LEDGF/p75-dependent integrase strand transfer – biochemical, TR-FRET, high throughput, primary screen; HIV-1 integrase (with human LEDGF/p75); TR-FRET IN-LEDGF/p75 DNA integration, Eu/Cy5; inhibition, % at 3.7 µM; 370,000 tested, 0.64% active; AID 743269, 2014;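 active means inhibition above the screen-wide mean plus 3 SD, cut at about 13% in these data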;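 further: signal is the Cy5 over europium emission ratio at 671 and 618 nm; 0% = plate median of compound wells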
# rCAG RNA binder – binders of r(CAG) RNA repeats, primary screen, biochemical, fluorescence. r(CAG) RNA repeat, TO-PRO-1 dye displacement fluorescence. inhibition, % at 3 µM. 370,000 tested, 1.3% active;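 active means inhibition above the plate cutoff, the mean of all test compounds on that plate plus 3 SD, cut at about 35% in these data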;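 further: 0% = DMSO alone and 100% = 100 µM mitoxantrone as full dye displacement; higher means more dye released from RNA so lower well fluorescence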
# The depositor's hits bear a star; . = no result given.
SMILES,DAGLB inh,HTRA1 inhibitor,PRMT1 inh,ABHD4 inh,LEDGF integ inh,rCAG RNA binder
CCOC(=O)c1cc(C)nnc1C(=O)OCC,-2.6,11.7,0.4,12.2,-1.4,4.4
COc1ccc2c(C)cc(SCC(=O)N(C)C3CCS(=O)(=O)C3)nc2c1 (stereo unspecified),-1.0,0.8,-2.3,3.7,1.3,-4.6
Cc1ccccc1C(=O)O[C@H]1[C@H](Cc2ccccc2)NS(=O)(=O)[C@H]2CC3C=C[C@]12O3,1.6,-44.7,2.9,-17.3,3.7,19.4
CCC(=O)Nc1cc(Cl)ccc1C(=O)O,1.7,-0.8,-2.7,-0.4,0.3,-0.8
CCCNC(=O)NS(=O)(=O)c1ccc(Cl)cc1,-0.9,5.0,-2.6,6.7,-3.6,0.4
CC(C)N(Cc1ccccc1)C(=O)CCS(=O)(=O)c1ccc2c(c1)oc(=O)n2C,-3.8,11.7,21.5*,1.9,-0.2,-1.3
O=C(O)CCC(=O)Nc1ccc(SSc2ccc(NC(=O)CCC(=O)O)cc2)cc1,-3.5,5.3,92.1*,4.5,-10.2,18.9
Cc1cccc(-n2c(C)n[nH]c2=S)c1,-2.0,2.6,-1.9,0.2,1.9,-4.1
COc1ccc(Nc2nc(N3CCN(C)CC3)nc3ccccc23)c(OC)c1,0.2,1.6,-4.8,-1.1,-0.5,-6.3
Cc1ccccc1OCC(=O)NCC(=O)OCC(=O)c1ccc([N+](=O)[O-])cc1,-0.7,4.4,24.1*,0.7,3.1,1.3
c1cncc(-c2nc(-c3ccc4c(c3)OCCO4)cs2)c1,-15.4,-12.9,1.2,-6.3,-5.0,2.3
CCCNC(=O)c1nnsc1S(=O)(=O)c1ccc(Cl)cc1,-7.6,3.0,78.3*,-1.5,0.0,-2.3
CC(=O)Nc1ccc(S(=O)(=O)NNc2cccc(C)c2)cc1,-0.6,3.2,22.7*,11.1,-0.1,3.9
C=C1C(=O)O[C@H]2[C@H]1[C@@H](O)CC(=C)[C@@H]1CC(=O)[C@@H](C)[C@H]21,2.6,-0.3,.,.,.,.
Cc1csc(NC(=O)c2ccc3c(c2)OCO3)n1,-1.9,-2.6,0.4,-1.9,-0.7,5.2
O=C(Nc1ccnn1C1CCN(C(=O)c2ccccc2C(F)(F)F)CC1)C1CC1,6.5,2.2,-0.6,1.4,14.3*,-6.0
O=C(O)CSc1cc(NS(=O)(=O)c2ccc(Cl)cc2)c2ccccc2c1O,-8.1,23.1,43.9*,39.2*,12.8,37.0*
Cc1cc(C)cc(Cn2cc(CN3CC(N4CCN(CCN(C)C)CC4)CS3(=O)=O)nn2)c1 (stereo unspecified),.,.,-2.8,4.6,2.2,4.1
N#Cc1ccccc1NC(=O)C1SC(=Nc2ccccc2)C(C(=O)Nc2ccc(Cl)cc2)=C1N (stereo unspecified),-4.4,-51.8,0.8,-89.8,6.9,37.4*
O=C(O)c1cc(S(=O)(=O)Nc2ccc3oc(=O)sc3c2)ccc1O,.,.,85.8*,22.1,15.7*,59.6*
COc1ccccc1CC(=O)N1CCC(CCC(=O)NC2CC2)CC1,1.5,3.7,-0.8,-0.2,-0.8,-2.2
CC1=NN(c2ccccc2)C(=O)/C1=C\c1ccc(Oc2ccc([N+](=O)[O-])cc2[N+](=O)[O-])cc1,-4.9,0.8,9.8,9.8,31.4*,26.0
Cc1nc(NC(=O)c2ccco2)sc1-c1csc(Nc2ccc(Cl)cc2Cl)n1,1.0,-16.4,-0.1,3.9,-1.9,48.4*
Cc1ccc(NC2=C(N3CCOCC3)C(=O)c3ccccc3C2=O)cc1,-8.3,4.4,6.7,5.6,29.9*,3.9
Oc1ccc2ccccc2c1CNc1ccc2ccccc2c1,-0.3,23.6,24.9*,39.7*,0.0,22.5
CC(=O)NC1=NN(c2ccccc2)C(=O)C1,4.5,-0.8,0.9,6.2,8.2,0.5

# Screens from PubChem.
